Assay [1] relates to PDZ domain. As to conditions: previous virtual screening; cited from earlier work.
In assay [2] the target is PDZ domain. As to conditions: fluorescence spectroscopy, earlier studies; cited from earlier work.
For assay [3], the system named is Wnt signaling (second axis formation). As to conditions: Xenopus, Wnt3A upstream of Dvl; cited from earlier work.
In assay [4] the target is T1, mouse Dvl1 PDZ domain (Mus musculus, UniProt P51141).
T1 sequence (P51141 247-341): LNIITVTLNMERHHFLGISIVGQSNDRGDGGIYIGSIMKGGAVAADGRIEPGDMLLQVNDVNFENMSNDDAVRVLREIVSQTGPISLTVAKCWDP
As to the kind of experiment: 15N HSQC NMR chemical shift perturbation titration. In kind it is binding. A digest of the protocol:
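15N-labeled mouse Dvl1 PDZ domain (residues 247-341) at 0.2-0.3 mM in 100 mM potassium phosphate pH 7.5, 10% D2O, 0.5 mM EDTA; 15N HSQC at 600 MHz, 25 °C. Five titration points (ligand:protein 1 to 15); Arg322 shift perturbation tracked, reported at about 10 equivalents. One-site model with dilution correction and two-parameter nonlinear least-squares fit gave KD. μM values were rescaled against the reference inhibitor's earlier fluorescence KD.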

The text below walks through data of paper PMC2648812 (Journal of computer-aided molecular design, 2008).

Entries after “also recorded” stand apart in the source; their conditions may differ. Non-standard residues stand in square brackets, D forms with d. Residues, ends and D or L forms follow the SMILES beside them. ξ: configuration not given here. ξT = CC(O)C(N)C(=O)O

As usually defined, the Kd is a measure of binding affinity in units of concentration.

As to `CC(O)C(N)C(=O)NCC(=O)NCC(=O)O` (stereo not drawn) [NSC344681, ((((2-amino-3-hydroxybutanoyl)amino)acetyl)amino)acetic acid] (H-[ξT]-Gly-Gly-OH), the “binding to the PDZ domain” value in assay [1] was “non-binders; also recorded: do not bind to the PDZ domain”.

Regarding `COC(=O)C(CON)C(=O)NC(=O)C(N)CON` (stereo not drawn) [NSC119132, methyl 3-((2-amino-3-(aminooxy)propanoyl)amino)-2-((aminooxy)methyl)-3-oxopropanoate], the “binding to the PDZ domain” value in assay [1] is “non-binders; also recorded: do not bind to the PDZ domain”.

With `CC(NC(=O)C(OC(=O)C(C)NC(=O)OC(C)(C)C)C(C)C)C(=O)OC(C(=O)O)C(C)C` (stereo not drawn) [NSC668036, 9,15-diisopropyl-2,2,6,12-tetramethyl-4,7,10,13-tetraoxo-3,8,14-trioxa-5,11-diazahexadec an-16-oic acid], the Kd in assay [2] was 0.237 mM; in assay [4] it was 27 mM. Besides, the “second axis formation induced by Wnt3A” value in assay [3] is “inhibited the second axis formation”. In addition, in assay [4] (10.4 equivalents of NSC668036), the “Δδ chemical shift perturbation changes of Arg322” value was 0.035. Besides, in assay [4] (NMR titration of 15N-labeled PDZ domain), the “Exchange regime (in words)” value is given as “fast exchange regime”. The “difference between KDs by NMR and by fluorescence” value in assay [4] (NSC668036, NMR KD versus fluorescence KD) is listed as 114 fold. Further, the Exchange regime result in assay [4] (from intermediate exchange (++++) to fast exchange (+) with the PDZ domain) is given as “+”.
